Screening data: PubChem, Sanford-Burnham Center for Chemical Genomics
PMI act satM6P: activators of human phosphomannose isomerase at near-saturating mannose 6-phosphate; 0.34% of 190,000 active; activation factor at 20 µM; coupled PMI enzyme assay, resazurin fluorescence, 20 min; active compounds read high; 1 = untreated enzyme, 0 = substrate-free blank; AID 1216;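 active = activation factor of 2 or more at 20 µM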
Target sequence (P34949 whole entry, looked up): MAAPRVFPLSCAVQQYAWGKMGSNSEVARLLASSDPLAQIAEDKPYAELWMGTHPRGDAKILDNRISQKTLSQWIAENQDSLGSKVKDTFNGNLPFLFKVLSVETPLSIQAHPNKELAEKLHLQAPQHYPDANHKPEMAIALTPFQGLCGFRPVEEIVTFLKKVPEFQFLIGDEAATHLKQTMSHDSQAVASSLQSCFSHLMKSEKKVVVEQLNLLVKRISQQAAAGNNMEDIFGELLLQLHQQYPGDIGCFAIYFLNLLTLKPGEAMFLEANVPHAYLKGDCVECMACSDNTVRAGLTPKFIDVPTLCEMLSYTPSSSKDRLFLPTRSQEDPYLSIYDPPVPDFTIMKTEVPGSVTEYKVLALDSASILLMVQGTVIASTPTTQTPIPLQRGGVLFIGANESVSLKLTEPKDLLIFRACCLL
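Test system: Human PMI in coupled enzyme assay | Input: 15 ng/mL PMI | Medium: HEPES-buffered pH 7.4 with magnesium and detergent | Compound: One concentration, 20 µM, in 1% DMSO | Incubation: Enzyme reaction with compound 20 min at room temperature | Detection: Diaphorase-driven resazurin-to-resorufin fluorescence, excitation 544, emission 590 nm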
TNAP inh hiacc: inhibitors of human TNAP at high phosphate acceptor concentration | P05186 | purified TNAP, CDP-star luminescence, 1 M DEA | inhibition, % at 20 µM | 0.03% of 200,000 active;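 active = over 50% inhibition of tissue-nonspecific alkaline phosphatase at 20 µM in the single-dose screen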
PMI act: activators of human phosphomannose isomerase; P34949; purified human PMI, coupled resazurin fluorescence, 20 min; active compounds read high; 1 = vehicle control, 0 substrate-free wells; activation factor at 20 µM; 0.005% of 190,000 active;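 active = activation factor of 2 or more at 20 µM, relative to plate controls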
TNAP inh noacc: inhibitors of human TNAP without phosphate acceptor; 0.26% of 200,000 active; purified TNAP, CDP-star luminescence, 30 min; AID 1012; P05186; inhibition, % at 20 µM;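 active = tissue-nonspecific alkaline phosphatase inhibition above about 50% at 20 µM in the single-dose screen, limit read from the data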
TNAP act hiacc: increases human TNAP activity under high phosphate acceptor concentration. P05186. purified TNAP, CDP-star luminescence, 1 M DEA, 30 min; active compounds read high; 0 = EDTA background, 1 = DMSO-only activity. activation factor at 20 µM. 200,000 tested, under 10 active. AID 1136;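 active = activation factor at least 2 at 20 µM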
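Test system – human TNAP · Doses – 20 µM single point · Incubation – 30 min, room temperature · Signal – luminescent substrate turnover signal · Read-out basis – activation factor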
Hits are given with their value; – = inactive; · = not tested or not shown. In the library only some 0.6% were active in any assay of this set; here they are far more common.

SMILES	PMI act satM6P	TNAP inh hiacc	PMI act	TNAP inh noacc	TNAP act hiacc
CCS(=O)(=O)n1nc(-c2ccc(Cl)cc2)nc1SC	–	–	–	61	–
COC(=O)c1ccc(N/N=C/c2cc([N+](=O)[O-])cc(OC)c2O)cc1	–	–	–	–	–
Fc1ccccc1-c1n[nH]c(=S)n1CC1CCCO1 (configuration not stated)	·	–	·	–	–
CC(C)=CCc1c(O)ccc2c1OC(c1ccc(O)c(O)c1)CC2=O (configuration not stated)	–	–	–	54	–
CCO/C=C1/C(=O)N(C(C)=O)c2ccccc21	2.6	–	–	–	–
COC(=O)C(NNc1ccccc1)(NC(=O)c1cccc(F)c1)C(F)(F)F (configuration not stated)	2.2	–	–	–	–
CCc1ccc(-c2cc(C(=O)N/N=C/c3ccco3)[nH]n2)cc1	–	–	–	51	–
CCCSc1nc2sc3c(c2c(=O)[nH]1)CCN(Cc1ccccc1)C3	–	–	–	–	–
C=CCNc1nc(=S)[nH]c2cc(OC)c(OC)cc12	–	–	–	–	–
CC(C)[C@H](NS(=O)(=O)c1cccc(C(F)(F)F)c1)C(=O)OCC(N)=O	–	–	–	–	–
Cc1oc2ccc(O)cc2c1C(=O)c1ccc([N+](=O)[O-])cc1	–	–	–	–	–
CCOC(=O)COc1cc([N+](=O)[O-])cc2cccnc12	·	–	·	–	–
Cc1cc(NN)nc(NS(=O)(=O)c2ccc(Cl)cc2)n1	–	–	–	–	–
CC(Sc1ccc2nnc(-c3ccc(F)cc3)n2n1)C(=O)O (configuration not stated)	2.2	–	–	–	–
CC(C)Cc1c2c([nH]c(=S)c1C#N)CCCC2	2	–	–	–	–
COC(=O)CC1Sc2ccccc2NC1=O (configuration not stated)	–	–	–	–	–
CCOC(=O)C1(Cc2cccc(OC)c2)CCN(Cc2cccc3c2OCO3)CC1	–	–	–	–	–
O=C(NC1CCCCC1)C(c1ccc(O)c(O)c1)N(C(=O)Cn1nnc2ccccc21)c1cccc(O)c1 (configuration not stated)	–	–	–	51	–
C=CCNC(=S)NNC(=O)c1ccc(Br)cc1	–	–	–	–	–
Cc1ccc(-c2cc(C(=O)N/N=C/c3ccco3)n[nH]2)s1	–	–	–	68	–
C=C(C)CSc1nc2ncccc2[nH]1	–	–	–	66	–
O=C(/C=C1\NCC2c3ccccc3CCN2C1=O)c1ccccc1 (configuration not stated)	2.6	–	–	–	–
Cc1cc(C)c2c(N)c(C(=O)N3CCN(c4ncccn4)CC3)sc2n1	2	–	–	–	–
O=C1c2ccccc2NC2(CCCC2)N1O	–	–	–	–	–
COc1ccc(-c2cc3nnc(-c4ccccc4)nc3s2)cc1	2.5	–	–	–	–
SMILES	PMI act satM6P	TNAP inh hiacc	PMI act	TNAP inh noacc	TNAP act hiacc
Cc1cc2oc(=O)cc(CN3CCOCC3)c2cc1C	–	–	–	–	–
COc1ccc2c(c1)CCc1c(C(=O)N3CCCCCC3)noc1-2	–	–	–	–	–
O=C(c1ccc(Cl)cc1)c1oc2ccccc2c1CS(=O)c1ccccc1 (configuration not stated)	2.2	–	–	–	–
C=CCOc1ccc(CN(C)CC(=O)Nc2ccccc2[N+](=O)[O-])cc1	–	–	–	–	–
O=C1C2CC=CCC2C(=O)N1c1n[nH]c(CCc2ccccc2)n1 (configuration not stated)	–	–	–	79	–
N#Cc1c(-c2ccco2)c2c([nH]c1=S)CCCC2	–	–	–	–	–
COc1ccc(C(=O)O)cc1S(=O)(=O)N(C)C	–	–	–	–	–
O=C(NCCN1C(=O)S/C(=C\c2ccc(OC(F)F)cc2)C1=O)c1cnccn1	–	–	–	–	–
NNC(=O)c1ccc2ccccc2n1	–	–	–	–	–
Cn1c(=O)n(C)c2cc(S(=O)(=O)N3CCOCC3)ccc21	–	–	–	–	–
CC(=O)O/N=C/c1c(Cl)n(C)c2ccccc12	–	–	–	–	–
CCN(CC)C(=S)SCC(=O)c1ccc(F)cc1	–	–	–	52	–
COc1ccc2[nH]c3c(=S)nc[nH]c3c2c1	2.6	–	–	–	–
S=C1NC2(CCCCC2)Nc2ccccc21	2.5	–	–	–	–
O=C1NN(c2ccccc2)C(=O)/C1=C\c1ccc(-c2cc([N+](=O)[O-])ccc2O)o1	–	–	–	52	–
COc1ccc2[nH]cc(C(=O)CNc3nc(C)cs3)c2c1	–	–	–	56	–
COc1cc(C(c2c(C)[nH][nH]c2=O)c2c(C)[nH][nH]c2=O)ccc1OS(=O)(=O)c1ccccc1	–	72	–	–	–
Cc1cc(C(=O)Nc2ncc(C)s2)c2ccccc2n1	–	–	–	–	–
O=C(CCN1C(=O)C2C3C=CC(C3)C2C1=O)NCCN1CCCc2ccccc21 (configuration not stated)	2.1	–	–	–	–
N#Cc1ccccc1NC(=O)C1SC(=Nc2ccccc2)C(C(=O)Nc2ccc(Cl)cc2)=C1N (configuration not stated)	2.3	–	–	–	–
O=C1C2CC=CCC2C(=O)N1c1nc2n(n1)C(c1ccccc1)CC(c1ccccc1)N2 (configuration not stated)	–	–	–	–	–
CCOC(=O)CON1C(=O)c2ccccc2C1=O	–	–	–	–	–
O=c1cnc(-c2ccc(Cl)cc2)cn1O	–	–	–	–	–
CCOC(=O)C1CCCN(C(=O)c2ccc3c(c2)N(Cc2ccccc2)C(=O)c2ccccc2S3=O)C1 (configuration not stated)	–	–	–	–	–
COc1ccc(-c2nc3ccccc3nc2-c2ccccc2)cc1	–	–	–	–	–
SMILES	PMI act satM6P	TNAP inh hiacc	PMI act	TNAP inh noacc	TNAP act hiacc
CCC(=O)n1nc(-c2ccc(OC)cc2)nc1N	–	–	–	51	–
Nc1ccc(S(=O)(=O)NNC(=O)C(=O)NNc2ccccc2)cc1	2.3	–	–	–	–
NS(=O)(=O)c1ccc(CNC(=O)/C=C/c2ccccc2[N+](=O)[O-])cc1	–	–	–	62	–
CC(C)Sc1nsc2nc(=O)c(/C=C3\C=Nc4ccccc43)c(N)n12	–	–	–	62	–
COCCCNC(=S)NCCNc1nc2c(C)c(C)ccc2cc1C#N	2.8	–	–	–	–
c1cc(Nc2ncnc3sc4c(c23)CCC4)ccn1	–	–	–	–	–
O=C(COc1ccc(Cl)cc1)NCc1nnc(SCC(=O)N2CCCCCC2)o1	–	–	–	–	–
Cc1cccc(CN(C(=S)Nc2c(C)cccc2C)c2cccnc2)c1	–	–	–	–	–
